Converted amounts (≈) assume the structure as drawn.
What was measured:
Format in all cases: functional
[1] = tested on: Mycobacterium tuberculosis; assay: Antimicrobial activity against Mycobacterium tuberculosis H37Rv ATCC 27294 at 1 to 100 ug/ml after 7 days by resazurin assay
Method in brief: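 Preliminary screen at three concentrations (1, 10 and 100) by resazurin microtitre assay. Cultures were grown in Middlebrook 7H9 with 10% OADC, and compounds came from 2 mg/mL DMF stocks with DMF controls. Plates were incubated 7 days at 37 °C, and resazurin colour was read after 1 h. Inhibition was scored as no blue-to-pink change.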

[2] = tested on: Mycobacterium tuberculosis; assay: Antimicrobial activity against Mycobacterium tuberculosis H37Rv ATCC 27294 after 7 days by resazurin assay; settings: H37Rv ATCC 27294, 168 h
Method in brief: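 Resazurin microtitre assay. Cultures were grown in Middlebrook 7H9 with 10% OADC and added to fresh medium in 96-well plates. Test compounds came from 2 mg/mL DMF stocks, with DMF-only controls. Plates were incubated 7 days at 37 °C, then resazurin was added and read after 1 h at 37 °C. MIC was the lowest concentration preventing the blue-to-pink change.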

Rhizopus = assay: Antimicrobial activity against Rhizopus sp. after 3 to 4 days by serial plate dilution method
Method in brief: (§1)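 Fungal MIC by serial plate dilution. Sabouraud agar (peptone, D-glucose, agar; pH 5.7) plates seeded with saline spore suspension, dried 1 h at 37 °C. Wells punched and filled with compound in DMSO; DMSO-only control. Triplicate plates held 3–4 days at 37 °C; inhibition zone diameter measured. Amphotericin B positive control. Tested range […] per mL.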

Aspergillus flavus = assay: Antimicrobial activity against Aspergillus flavus after 3 to 4 days by serial plate dilution method; method in brief: as §1
Candida albicans = assay: Antimicrobial activity against Candida albicans after 3 to 4 days by serial plate dilution method; method in brief: as §1
Klebsiella pneumoniae = assay: Antimicrobial activity against Klebsiella pneumoniae ATCC 13883 after 16 to 18 hrs by serial plate dilution method
Method in brief: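 Bacterial MIC by serial dilution in Mueller-Hinton broth adjusted to pH 5.0 with phosphate buffer. Tubes inoculated with standardized bacterial suspension, incubated 16–18 h at 37 °C. MIC read as lowest concentration with no visible growth. Range […] per mL. DMSO as negative control, ciprofloxacin as positive control.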

Escherichia coli = assay: Antimicrobial activity against Escherichia coli ATCC 25922 after 16 to 18 hrs by […]
Staphylococcus aureus = assay: Antimicrobial activity against Staphylococcus aureus ATCC 25923 after 16 to 18 hrs by […]
[3] = tested on: Mycolicibacterium fortuitum; assay: Antimicrobial activity against Mycobacterium fortuitum ATCC 19542 after 7 days by resazurin assay; settings: ATCC 19542, 168 h
[4] = tested on: Mycolicibacterium smegmatis; assay: Antimicrobial activity against Mycobacterium smegmatis (MC2) ATCC 19420 after 7 days by resazurin assay; settings: (MC2) ATCC 19420, 168 h

Compound | inhibition (INH) [1] [%] | MIC [2] [µg/mL] | MIC (Rhizopus) [µg/mL] | MIC (Aspergillus flavus) [µg/mL] | MIC (Candida albicans) [µg/mL] | MIC (Klebsiella pneumoniae) [µg/mL] | MIC (Escherichia coli) [µg/mL] | MIC (Staphylococcus aureus) [µg/mL] | MIC [3] [µg/mL] | MIC [4] [µg/mL]
COc1cc(NS(=O)(=O)C2(c3ccc(Cl)cc3)CC2)ccc1-n1cnc(Cl)c1 | 90 | 1.25 (≈ 2.85 µM) | 128 (≈ 292 µM) | 64 (≈ 146 µM) | 128 (≈ 292 µM) | 128 (≈ 292 µM) | 64 (≈ 146 µM) | 128 (≈ 292 µM) | 10 (≈ 22.8 µM) | –
COc1cc(NS(=O)(=O)c2ccccc2)ccc1-n1cnc(Cl)c1 | <90 | 5 (≈ 13.7 µM) | 64 (≈ 176 µM) | 128 (≈ 352 µM) | 128 (≈ 352 µM) | 128 (≈ 352 µM) | 64 (≈ 176 µM) | 8 (≈ 22 µM) | – | 10 (≈ 27.5 µM)
COc1ccc(S(=O)(=O)Nc2ccc(-n3cnc(Cl)c3)c(OC)c2)cc1OC | 90 | 1.25 (≈ 2.95 µM) | 128 (≈ 302 µM) | 256 (≈ 604 µM) | 128 (≈ 302 µM) | 256 (≈ 604 µM) | 128 (≈ 302 µM) | 256 (≈ 604 µM) | 1.25 (≈ 2.95 µM) | 1.25 (≈ 2.95 µM)
COc1cc(NS(=O)(=O)c2ccc([N+](=O)[O-])cc2)ccc1-n1cnc(Cl)c1 | 90 | 0.625 (≈ 1.53 µM) | 64 (≈ 157 µM) | 128 (≈ 313 µM) | 256 (≈ 626 µM) | 64 (≈ 157 µM) | 128 (≈ 313 µM) | 128 (≈ 313 µM) | 1.25 (≈ 3.06 µM) | 10 (≈ 24.5 µM)
COc1cc(NS(=O)(=O)c2cccc(C(C)C#N)c2)ccc1-n1cnc(Cl)c1 (centres undefined) | <90 | 2.5 (≈ 6 µM) | 256 (≈ 614 µM) | 128 (≈ 307 µM) | 64 (≈ 154 µM) | 64 (≈ 154 µM) | 128 (≈ 307 µM) | 64 (≈ 154 µM) | – | 2.5 (≈ 6 µM)
COc1cc(NC(=O)c2ccccc2)ccc1-n1cnc(Cl)c1 | <90 | 5 (≈ 15.3 µM) | 128 (≈ 391 µM) | 256 (≈ 781 µM) | 256 (≈ 781 µM) | 128 (≈ 391 µM) | 256 (≈ 781 µM) | 128 (≈ 391 µM) | – | 10 (≈ 30.5 µM)
COc1ccc(C(=O)Nc2ccc(-n3cnc(Cl)c3)c(OC)c2)cc1OC | 0 | – | 256 (≈ 660 µM) | 128 (≈ 330 µM) | > 256 | 256 (≈ 660 µM) | 256 (≈ 660 µM) | > 256 | – | –
COc1cc(NC(=O)c2ccc([N+](=O)[O-])cc2)ccc1-n1cnc(Cl)c1 | <90 | 1.25 (≈ 3.35 µM) | 256 (≈ 687 µM) | > 256 | > 256 | > 256 | > 256 | 256 (≈ 687 µM) | 1.25 (≈ 3.35 µM) | 2.5 (≈ 6.71 µM)
COc1cc(NC(=O)c2cccc(C(C)C#N)c2)ccc1-n1cnc(Cl)c1 (centres undefined) | 90 | 2.5 (≈ 6.56 µM) | 128 (≈ 336 µM) | 256 (≈ 672 µM) | 128 (≈ 336 µM) | 128 (≈ 336 µM) | > 256 | 256 (≈ 672 µM) | 10 (≈ 26.3 µM) | –
COc1cc(NS(=O)(=O)c2ccc(Cl)cc2Cl)ccc1-n1cnc(Cl)c1 | <90 | 5 (≈ 11.6 µM) | 128 (≈ 296 µM) | 64 (≈ 148 µM) | 128 (≈ 296 µM) | 64 (≈ 148 µM) | 4 (≈ 9.24 µM) | 8 (≈ 18.5 µM) | – | –
COc1cc(NS(=O)(=O)c2ccco2)ccc1-n1cnc(Cl)c1 | <90 | 5 (≈ 14.1 µM) | 256 (≈ 724 µM) | 64 (≈ 181 µM) | 128 (≈ 362 µM) | > 256 | 64 (≈ 181 µM) | 128 (≈ 362 µM) | – | 10 (≈ 28.3 µM)
COc1cc(NS(=O)(=O)c2cccc([N+](=O)[O-])c2Cl)ccc1-n1cnc(Cl)c1 | <90 | 2.5 (≈ 5.64 µM) | 256 (≈ 578 µM) | 128 (≈ 289 µM) | 64 (≈ 144 µM) | 32 (≈ 72.2 µM) | 128 (≈ 289 µM) | 8 (≈ 18 µM) | – | 2.5 (≈ 5.64 µM)
COc1cc(F)c(S(=O)(=O)Nc2ccc(-n3cnc(Cl)c3)c(OC)c2)c(C(F)(F)F)c1 | <90 | 5 (≈ 10.4 µM) | 256 (≈ 534 µM) | 128 (≈ 267 µM) | 128 (≈ 267 µM) | 32 (≈ 66.7 µM) | 128 (≈ 267 µM) | 64 (≈ 133 µM) | – | 10 (≈ 20.8 µM)
COc1cc(NS(=O)(=O)c2cccs2)ccc1-n1cnc(Cl)c1 | 90 | 1.25 (≈ 3.38 µM) | 128 (≈ 346 µM) | 256 (≈ 692 µM) | 64 (≈ 173 µM) | 256 (≈ 692 µM) | 64 (≈ 173 µM) | 128 (≈ 346 µM) | 1.25 (≈ 3.38 µM) | 1.25 (≈ 3.38 µM)
COc1cc(NC(=O)c2ccc(Cl)cc2Cl)ccc1-n1cnc(Cl)c1 | <90 | 5 (≈ 12.6 µM) | 128 (≈ 323 µM) | 128 (≈ 323 µM) | > 256 | > 256 | 64 (≈ 161 µM) | 128 (≈ 323 µM) | – | 10 (≈ 25.2 µM)
COc1cc(NC(=O)Cc2cccc(C(F)(F)F)c2)ccc1-n1cnc(Cl)c1 | <90 | 2.5 (≈ 6.1 µM) | > 256 | 256 (≈ 625 µM) | 128 (≈ 312 µM) | 64 (≈ 156 µM) | 256 (≈ 625 µM) | 128 (≈ 312 µM) | 10 (≈ 24.4 µM) | 10 (≈ 24.4 µM)
COc1cc(NC(=O)c2ccco2)ccc1-n1cnc(Cl)c1 | <90 | 5 (≈ 15.7 µM) | > 256 | 128 (≈ 403 µM) | > 256 | > 256 | 128 (≈ 403 µM) | > 256 | – | –
COc1cc(NC(=O)c2cc(F)cc(C(F)(F)F)c2)ccc1-n1cnc(Cl)c1 | 90 | 10 (≈ 24.2 µM) | 128 (≈ 309 µM) | 256 (≈ 619 µM) | 64 (≈ 155 µM) | 64 (≈ 155 µM) | 128 (≈ 309 µM) | 128 (≈ 309 µM) | 10 (≈ 24.2 µM) | –
COc1ccc(C(=O)Nc2ccc(-n3cnc(Cl)c3)c(OC)c2)cc1 | 0 | – | > 256 | 256 (≈ 715 µM) | > 256 | 256 (≈ 715 µM) | > 256 | > 256 | – | –
COc1cc(NC(=O)c2ccc(C(F)(F)F)cc2)ccc1-n1cnc(Cl)c1 | 90 | 1.25 (≈ 3.16 µM) | 64 (≈ 162 µM) | 128 (≈ 323 µM) | 32 (≈ 80.9 µM) | 64 (≈ 162 µM) | 64 (≈ 162 µM) | 128 (≈ 323 µM) | 1.25 (≈ 3.16 µM) | 2.5 (≈ 6.32 µM)
COc1cc(NC(=O)c2cccc([N+](=O)[O-])c2Cl)ccc1-n1cnc(Cl)c1 | 90 | 1.25 (≈ 3.07 µM) | > 256 | 256 (≈ 629 µM) | 128 (≈ 314 µM) | 128 (≈ 314 µM) | > 256 | 128 (≈ 314 µM) | 1.25 (≈ 3.07 µM) | 1.25 (≈ 3.07 µM)
COc1cc(NC(=O)c2c(F)ccc(C(F)(F)F)c2Cl)ccc1-n1cnc(Cl)c1 | <90 | 2.5 (≈ 5.58 µM) | 128 (≈ 286 µM) | > 256 | 128 (≈ 286 µM) | 256 (≈ 571 µM) | 128 (≈ 286 µM) | > 256 | – | 2.5 (≈ 5.58 µM)
COc1cc(F)c(C(=O)Nc2ccc(-n3cnc(Cl)c3)c(OC)c2)c(F)c1 | <90 | 5 (≈ 12.7 µM) | > 256 | 256 (≈ 650 µM) | 256 (≈ 650 µM) | 128 (≈ 325 µM) | > 256 | 256 (≈ 650 µM) | – | –
COc1cc(NC(=O)c2cccs2)ccc1-n1cnc(Cl)c1 | 90 | 5 (≈ 15 µM) | 32 (≈ 95.9 µM) | 64 (≈ 192 µM) | 256 (≈ 767 µM) | 64 (≈ 192 µM) | 128 (≈ 383 µM) | 128 (≈ 383 µM) | 2.5 (≈ 7.49 µM) | 1.25 (≈ 3.74 µM)
COc1cc(NC(=O)C2(c3ccc(Cl)cc3)CC2)ccc1-n1cnc(Cl)c1 | <90 | 2.5 (≈ 6.21 µM) | > 256 | 256 (≈ 636 µM) | > 256 | 256 (≈ 636 µM) | 128 (≈ 318 µM) | 64 (≈ 159 µM) | – | 2.5 (≈ 6.21 µM)
C[C@@H]1[C@H](O)[C@@H](C)/C=C/C=C/C=C/C=C/C=C/C=C/C=C/[C@H](O[C@@H]2O[C@H](C)[C@@H](O)[C@H](N)[C@@H]2O)C[C@@H]2O[C@](O)(C[C@@H](O)C[C@@H](O)[C@H](O)CC[C@@H](O)C[C@@H](O)CC(=O)O[C@H]1C)C[C@H](O)[C@H]2C(=O)O [AMPHOTERICIN B] | – | – | 16 (≈ 17.3 µM) | 8 (≈ 8.66 µM) | 8 (≈ 8.66 µM) | – | – | – | – | –
O=C(O)c1cn(C2CC2)c2cc(N3CCNCC3)c(F)cc2c1=O [CIPROFLOXACIN] | – | – | – | – | – | 16 (≈ 48.3 µM) | – | 8 (≈ 24.1 µM) | – | –
NNC(=O)c1ccncc1 [ISONIAZID] | 95 | 0.7 (≈ 5.1 µM) | – | – | – | – | – | – | 12.5 (≈ 91.1 µM) | 50 (≈ 365 µM)
CO[C@H]1/C=C/O[C@@]2(C)Oc3c(C)c(O)c4c(O)c(c(/C=N/N5CCN(C)CC5)c(O)c4c3C2=O)NC(=O)/C(C)=C\C=C\[C@H](C)[C@H](O)[C@@H](C)[C@@H](O)[C@@H](C)[C@H](OC(C)=O)[C@@H]1C [RIFAMPIN] | 95 | 0.5 (≈ 0.608 µM) | – | – | – | – | – | – | 1.5 (≈ 1.82 µM) | 1.5 (≈ 1.82 µM)
